Measurements reported in ChEMBL document CHEMBL4613294, “Inhibition of Nonessential Bacterial Targets: Discovery of a Novel Serine O-Acetyltransferase Inhibitor” (ACS Med Chem Lett, 2020).
In brackets after ≈: the same amount, converted by molar mass. Activity calls are given as the source filed them. No cut-off for these calls is given here.

Key:
[1] = test system: Salmonella enterica subsp. enterica serovar Typhimurium; assay: Inhibition of Salmonella typhimurium Serine acetyltransferase expressed in Escherichia coli Tuner(TM) BL21(DE3) cells at 100 uM using acetylCo-A and L-serine as substrate measured every 27 secs for 5 mins by DNTB reagent-based UV-Visible spectrophotometric method relative to control
In short: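 Recombinant StSAT activity followed indirectly with Ellman's reagent: CoASH released from acetyl-CoA plus L-Ser gives TNB, read by absorbance at pH above 7 (ε 14 000 M–1 cm–1) in 96-well format. Compounds at 100 μM, kinetic reads at 27 s intervals, % inhibition taken at 180 s endpoint. Hits at ≥40% retested at 100 μM.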

Escherichia coli [2] = assay: Antibacterial activity against Escherichia coli ATCC 25922 incubated in LB 20% minimal medium lacking cysteine for 16 to 24 hrs by CLSI-based broth microdilution assay; type: functional
Escherichia coli [3] = assay: Antibacterial activity against Escherichia coli ATCC 25922 incubated in MHB medium for 16 to 24 hrs by CLSI-based broth microdilution assay; type: functional
[4] = test system: Salmonella enterica subsp. enterica serovar Typhimurium; assay: Inhibition of Salmonella typhimurium Serine acetyltransferase expressed in Escherichia coli Tuner(TM) BL21(DE3) cells at 50 to 200 uM using acetylCo-A and L-serine as substrate measured every 27 secs for 5 mins by DNTB reagent-based UV-Visible spectrophotometric method
[5] = Solubility of compound at 200 uM; type: physicochemical
Staphylococcus aureus = assay: Antibacterial activity against methicillin-resistant Staphylococcus aureus ATCC 33591 after 12 hrs by resazurin dye based assay; type: functional; details: ATCC 33591, 12 h
[6] = Inhibition of Salmonella typhimurium Serine acetyltransferase expressed in Escherichia coli Tuner(TM) BL21(DE3) cells using acetylCo-A and L-serine as substrate measured every 27 secs for 5 mins by DNTB reagent-based UV-Visible spectrophotometric method; set-up: species or system Salmonella enterica subsp. enterica serovar Typhimurium

Structure (SMILES) | inhibition [1] [%] | MIC (Escherichia coli [2]) [µg/mL] | MIC (Escherichia coli [3]) [µg/mL] | inhibition [4] | solubility [5] | MIC (Staphylococcus aureus) [µg/mL] | IC50 [6] [µM]
COc1cc(NC(=O)c2cc(-c3ccc(OC)c(S(N)(=O)=O)c3)[nH]n2)cc(OC)c1 | 52 | > 128 | > 128 | Active | Insoluble |  | 
CC1=C2[C@@H](OC1=O)C(=O)[C@@H]1[C@@](O)(CCC3C(C)(C)CCC[C@]31C)[C@H]2O (some centres not stated) |  |  |  |  |  | 12.5 (≈ 35.9 µM) | 
O=C(Nc1ncc([N+](=O)[O-])s1)c1csnn1 | 68 | 64 (≈ 249 µM) | > 128 |  |  |  | 48.6
COc1cccc(NC(=O)c2cc(-c3ccc(OC)c(S(N)(=O)=O)c3)[nH]n2)c1 | 75 | > 128 | > 128 |  |  |  | 13.6
CC1(C)CCC[C@]2(C)C1CC[C@]1(O)[C@H](O)C3=C(CO)C(=O)OC3=C[C@H]12 (some centres not stated) |  |  |  |  |  | 25 (≈ 71.7 µM) | 
C=CCSc1nc2c(c(=O)[nH]1)C(c1ccc(OCC(N)=O)cc1)CC(=O)N2 (configuration not stated) | 57 | > 128 | > 128 |  |  |  | 84.1
Cc1snnc1C(=O)Nc1ncc([N+](=O)[O-])s1 | 72 | > 128 | > 128 |  |  |  | 47.8
COc1ccc(-c2cc(C(=O)NCc3ccccc3)n[nH]2)cc1S(N)(=O)=O | 79 | > 128 | > 128 |  |  |  | 52.8
